# Reference: ChEMBL document CHEMBL2176871, “Development of ligands at γ-aminobutyrric acid type A (GABAA) receptor subtype as new agents for pain relief” (Bioorg Med Chem, 2011)
# The source made the active and inactive calls.
# How the values were obtained:
# Mus musculus [1] = experiment: Antihyperalgesic activity against streptozotocin-induced hyperalgesia in Swiss albino mouse […] assessed as licking latency time at 30 mg/kg, po after 30 mins by hot plate test (reference value: 9.2 +/- 0.8 secs); format: functional
# Rattus norvegicus [2] = experiment: Toxicity in Sprague-Dawley rat mononeuropathy pain model assessed as effect on contralateral paw pressure at 10 mg/kg, po after 30 mins by paw pressure test; format: organism-based; parameters: dose 10 mg/kg, route oral; conditions: in vivo, 0.5 h
# In short: (§1)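 Same sciatic-ligation rat model, 14 days after surgery. Threshold measured on the non-operated contralateral hind paw by analgesimeter at 32 g/s; first-struggle endpoint; 250 g cut-off; pretest rats outside 40–75 g rejected. Compound given po in 10 ml/kg; readings at 15, 30 and 45 min.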
# Rattus norvegicus [3] = experiment: Antinociceptive activity in Sprague-Dawley rat mononeuropathy pain model assessed as increase in injured paw pressure at 30 mg/kg, po after 15 mins by paw pressure test relative to non-treated control; format: functional
# In short: (§2)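 Chronic constriction injury: loose ligatures placed on the common sciatic nerve under chloral hydrate; contralateral sham dissection. Tested 14 days after surgery. Paw pressure applied at 32 g/s; threshold taken as the force causing the first struggle; cut-off 250 g; pretest outliers (<40 g or >75 g) excluded. Oral dosing in 10 ml/kg; read at 15, 30 and 45 min; compared with a CMC-treated group.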
# Rattus norvegicus [4] = experiment: Toxicity in Sprague-Dawley rat mononeuropathy pain model assessed as effect on contralateral paw pressure at 1 mg/kg, po after 15 mins by paw pressure test; format: organism-based; parameters: dose 1 mg/kg, route oral; conditions: in vivo, 0.25 h; in short: as §1
# Mus musculus [5] = experiment: Antihyperalgesic activity Swiss albino mouse […] assessed as licking latency time at 30 mg/kg, po after 60 mins by hot plate test (reference value: 17.9 +/- 1.1 secs); format: functional
# In short: (§3)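 Hot plate at 52.5 ± 0.1 °C in non-diabetic male Swiss mice. Latency to licking of fore or hind paws was timed before dosing and every 15 min up to 60 min after oral dosing. Mice with pretest latencies below 12 s or above 18 s were excluded. Cut-off was 45 s.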
# Rattus norvegicus [6] = experiment: Antinociceptive activity in Sprague-Dawley rat mononeuropathy pain model assessed as increase in injured paw pressure at 10 mg/kg, po after 30 mins by paw pressure test relative to non-treated control; format: functional; in short: as §2
# Rattus norvegicus [7] = experiment: Antinociceptive activity in Sprague-Dawley rat mononeuropathy pain model assessed as increase in injured paw pressure at 10 mg/kg, po after 15 mins by paw pressure test relative to non-treated control; format: functional; in short: as §2
# Rattus norvegicus [8] = experiment: Toxicity in Sprague-Dawley rat mononeuropathy pain model assessed as effect on contralateral paw pressure at 60 mg/kg, po after 15 mins by paw pressure test; format: organism-based; parameters: dose 60 mg/kg, route oral; conditions: in vivo, 0.25 h; in short: as §1
# Rattus norvegicus [9] = experiment: Antinociceptive activity in Sprague-Dawley rat mononeuropathy pain model assessed as increase in injured paw pressure at 60 mg/kg, po after 45 mins by paw pressure test relative to non-treated control; format: functional; in short: as §2
# Rattus norvegicus [10] = experiment: Antinociceptive activity in Sprague-Dawley rat mononeuropathy pain model assessed as increase in injured paw pressure at 1 mg/kg, po after 30 mins by paw pressure test relative to non-treated control; format: functional; in short: as §2
# Bos taurus = species: Bos taurus; experiment: Displacement of [3H]Ro151788 from GABA(A)/BzR in bovine cerebral cortex membrane at 10 uM; format: cell membranes
# In short: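 Bovine cerebral cortex membranes in 50 mM Tris-citrate pH 7.4; [3H]flumazenil displacement. Compounds first tested at a fixed 10 µM; Ki determined only when inhibition exceeded 80%, using at least six concentrations. Five experiments run in triplicate; IC50 obtained by iterative curve fitting and converted to Ki with the Cheng–Prusoff equation.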
# Rattus norvegicus [11] = experiment: Toxicity in Sprague-Dawley rat mononeuropathy pain model assessed as effect on contralateral paw pressure at 10 mg/kg, po after 15 mins by paw pressure test; format: organism-based; parameters: dose 10 mg/kg, route oral; conditions: in vivo, 0.25 h; in short: as §1
# Rattus norvegicus [12] = experiment: Toxicity in Sprague-Dawley rat mononeuropathy pain model assessed as effect on contralateral paw pressure at 60 mg/kg, po after 30 mins by paw pressure test; format: organism-based; parameters: dose 60 mg/kg, route oral; conditions: in vivo, 0.5 h; in short: as §1
# Rattus norvegicus [13] = experiment: Toxicity in Sprague-Dawley rat mononeuropathy pain model assessed as effect on contralateral paw pressure at 60 mg/kg, po after 45 mins by paw pressure test; format: organism-based; parameters: dose 60 mg/kg, route oral; conditions: in vivo, 0.75 h; in short: as §1
# Rattus norvegicus [14] = experiment: Antinociceptive activity in Sprague-Dawley rat mononeuropathy pain model assessed as increase in injured paw pressure at 60 mg/kg, po after 15 mins by paw pressure test relative to non-treated control; format: functional; in short: as §2
# Rattus norvegicus [15] = experiment: Antinociceptive activity in Sprague-Dawley rat mononeuropathy pain model assessed as increase in injured paw pressure at 30 mg/kg, po after 30 mins by paw pressure test relative to non-treated control; format: functional; in short: as §2
# Rattus norvegicus [16] = experiment: Antinociceptive activity in Sprague-Dawley rat mononeuropathy pain model assessed as increase in injured paw pressure at 60 mg/kg, po after 30 mins by paw pressure test relative to non-treated control; format: functional; in short: as §2
# Rattus norvegicus [17] = experiment: Toxicity in Sprague-Dawley rat mononeuropathy pain model assessed as effect on contralateral paw pressure at 30 mg/kg, po after 45 mins by paw pressure test; format: organism-based; parameters: dose 30 mg/kg, route oral; conditions: in vivo, 0.75 h; in short: as §1
# Mus musculus [18] = experiment: Anxiolytic-like activity in Swiss albino mouse at 10 to 30 mg/kg, po after 30 mins by light/dark box test; format: functional, organism-based
# In short: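 Male Swiss mice tested in a two-compartment light/dark box. Transfers between compartments and time spent in the lit side recorded. Compound given po 30 min before testing, in 10 ml/kg; flumazenil given i.p. for antagonism; 8 mice per group.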
# Rattus norvegicus [19] = experiment: Toxicity in Sprague-Dawley rat mononeuropathy pain model assessed as effect on contralateral paw pressure at 1 mg/kg, po after 45 mins by paw pressure test; format: organism-based; parameters: dose 1 mg/kg, route oral; conditions: in vivo, 0.75 h; in short: as §1
# Rattus norvegicus [20] = experiment: Antinociceptive activity in Sprague-Dawley rat mononeuropathy pain model assessed as increase in injured paw pressure at 10 mg/kg, po after 45 mins by paw pressure test relative to non-treated control; format: functional; in short: as §2
# Mus musculus [21] = experiment: Antihyperalgesic activity against streptozotocin-induced hyperalgesia in Swiss albino mouse […] assessed as licking latency time at 30 mg/kg, po after 60 mins by hot plate test (reference value: 9.2 +/- 0.8 secs); format: functional
# Mus musculus [22] = experiment: Antihyperalgesic activity against streptozotocin-induced hyperalgesia in Swiss albino mouse […] assessed as licking latency time at 30 mg/kg, po after 15 mins by hot plate test (reference value: 9.2 +/- 0.8 secs); format: functional
# Rattus norvegicus [23] = experiment: Toxicity in Sprague-Dawley rat mononeuropathy pain model assessed as effect on contralateral paw pressure at 10 mg/kg, po after 45 mins by paw pressure test; format: organism-based; parameters: dose 10 mg/kg, route oral; conditions: in vivo, 0.75 h; in short: as §1
# Mus musculus [24] = experiment: Antihyperalgesic activity Swiss albino mouse […] assessed as licking latency time at 30 mg/kg, po after 30 mins by hot plate test (reference value: 17.9 +/- 1.1 secs); format: functional; in short: as §3
# Rattus norvegicus [25] = experiment: Toxicity in Sprague-Dawley rat mononeuropathy pain model assessed as effect on contralateral paw pressure at 1 mg/kg, po after 30 mins by paw pressure test; format: organism-based; parameters: dose 1 mg/kg, route oral; conditions: in vivo, 0.5 h; in short: as §1
# Mus musculus [26] = experiment: Antihyperalgesic activity Swiss albino mouse […] assessed as licking latency time at 30 mg/kg, po after 45 mins by hot plate test (reference value: 17.9 +/- 1.1 secs); format: functional; in short: as §3
# Rattus norvegicus [27] = experiment: Antinociceptive activity in Sprague-Dawley rat mononeuropathy pain model assessed as increase in injured paw pressure at 1 mg/kg, po after 15 mins by paw pressure test relative to non-treated control; format: functional; in short: as §2
smiles,measurement,setting,value
Cc1cnn2c1n[n+]([O-])c1ccc(OCc3ccccc3)cc12,Time,Mus musculus [1],17.6 s
same,Activity,Rattus norvegicus [2],62.7 g
same,Activity,Rattus norvegicus [3],52.8 g
same,Activity,Rattus norvegicus [4],57.3 g
same,Time,Mus musculus [5],17.2 s
same,Activity,Rattus norvegicus [6],40.1 g
same,Activity,Rattus norvegicus [7],48.7 g
same,Activity,Rattus norvegicus [8],59.9 g
same,Activity,Rattus norvegicus [9],31.5 g
same,Activity,Rattus norvegicus [10],34.5 g
same,inhibition,Bos taurus,> 80%
same,Activity,Rattus norvegicus [11],60.4 g
same,Activity,Rattus norvegicus [12],60.8 g
same,Activity,Rattus norvegicus [13],57.2 g
same,Activity,Rattus norvegicus [14],50.1 g
same,Activity,Rattus norvegicus [15],44.2 g
same,Activity,Rattus norvegicus [16],40.8 g
same,Activity,Rattus norvegicus [17],60.5 g
same,Activity,Mus musculus [18],Active
same,Activity,Rattus norvegicus [19],59.1 g
same,Activity,Rattus norvegicus [20],30.4 g
same,Time,Mus musculus [21],15.7 s
same,Time,Mus musculus [22],14.9 s
same,Activity,Rattus norvegicus [23],63.5 g
same,Time,Mus musculus [24],18.1 s
same,Activity,Rattus norvegicus [25],60.6 g
same,Time,Mus musculus [26],18.5 s
same,Activity,Rattus norvegicus [27],32.3 g
